Results taken from ChEMBL document CHEMBL1687745 (Antimicrob Agents Chemother, 2009).
Converted amounts (≈) assume the structure as drawn. The source made the active and inactive calls. The rule behind the calls is not given here.

Experiments:
[1] = tested on: Bacillus subtilis; test: Disruption of bacterial membrane permeability in Bacillus subtilis BD54 using DiSC3 fluorescent dye staining based fluorimetric assay; format: functional, organism-based
Method in brief: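 B. subtilis BD54 was grown in LB to OD600 0.4–0.5, washed and resuspended to OD600 0.1 in 5 mM HEPES pH 7.4 with 20 mM glucose. Cells were loaded with 1 µM DiSC3(5) for 10 min at room temperature, then 100 mM KCl was added. […] Fluorescence (ex 622/em 670 nm) was read after 5 min in eight wells per condition. DNP at 200 µg/ml served as positive control.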

[2] = tested on: Bacillus subtilis; test: Antimicrobial activity against Bacillus subtilis clinical isolate by broth microdilution method; format: functional
[3] = tested on: Bacillus subtilis; test: Inhibition of DNA synthesis in Bacillus subtilis BD54 at 5 X MIC by [3H]thymidine incorporation assay; format: functional, organism-based
Method in brief: (§1)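 Precursors were [methyl-3H]thymidine (DNA), [5-3H]uridine (RNA), L-[4,5-3H]leucine (protein) and N-acetyl-D-[1-3H]glucosamine (cell wall). Samples taken over time, precipitated with equal volume of ice-cold 20% TCA, filtered on glass fibre, and counted. cpm plotted against time.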

[4] = tested on: Mycolicibacterium smegmatis; test: Antimicrobial activity against Mycobacterium smegmatis 19420 by broth microdilution method; format: functional
Method in brief: (§2)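 Broth microdilution. Log-phase cultures (5 × 10^5 CFU/ml) seeded in 96-well plates with compound from 0 to 20 µM or 1% DMSO control. Incubated at 37°C for 16 to 20 h. Growth read as absorbance at 600 nm.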

[5] = tested on: Staphylococcus aureus; test: Antimicrobial activity against Staphylococcus aureus by broth microdilution method; format: functional; method in brief: as §2
[6] = Cytotoxicity against human HeLa cells after 3 days by MTS assay in presence of 10% fetal calf serum; format: cell-based
[7] = tested on: Staphylococcus aureus; test: Antibacterial activity against MBX 1090 resistant Staphylococcus aureus NCTC8325 isolates selected on 10 to 12 days of serial passage through MBX 1090; format: functional
Method in brief: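 Eight independent S. aureus NCTC8325 cultures were grown with compound at 0.125× to 128× MIC. Each day, cells were passaged from the highest-concentration well still showing >50% of untreated growth, for up to 20 days. Colonies isolated from resistant cultures were confirmed by MIC assay.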

[8] = tested on: Bacillus anthracis; test: Antimicrobial activity against Bacillus anthracis Sterne spores by broth microdilution method; format: functional
[9] = tested on: Burkholderia cepacia; test: Antimicrobial activity against Burkholderia cepacia clinical isolate by broth microdilution method; format: functional; method in brief: as §2
[10] = tested on: Staphylococcus aureus; test: Antimicrobial activity against methicillin-resistant Staphylococcus aureus clinical isolate by broth microdilution method; format: functional
[11] = tested on: Burkholderia thailandensis; test: Antimicrobial activity against Burkholderia thailandensis by broth microdilution method; format: functional
[12] = tested on: Enterococcus faecalis; test: Antimicrobial activity against Enterococcus faecalis 29212 clinical isolate by broth microdilution method; format: functional
[13] = tested on: Burkholderia mallei; test: Antimicrobial activity against Burkholderia mallei ATCC 23344 by broth microdilution method; format: functional
[14] = tested on: Bacillus anthracis; test: Inhibition of spore germination in Bacillus anthracis Sterne spores at MIC after 4 hrs; format: functional, organism-based
[15] = tested on: Staphylococcus aureus; test: Antimicrobial activity against methicillin-resistant Staphylococcus aureus 1094 by broth microdilution method; format: functional
[16] = tested on: Bacillus anthracis; test: microbe, parasite or virus in culture; details: Ames
[17] = tested on: Bacillus anthracis; test: Antimicrobial activity against Bacillus anthracis Sterne vegetative cells by broth microdilution method; format: functional
[18] = tested on: Escherichia coli; test: Antimicrobial activity against Escherichia coli J53 clinical isolate by broth microdilution method; format: functional
[19] = tested on: Brevibacillus brevis; test: Antimicrobial activity against Bacillus brevis clinical isolate by broth microdilution method; format: functional; method in brief: as §2
[20] = tested on: Staphylococcus aureus; test: Antimicrobial activity against Staphylococcus aureus ATCC 25923 by broth microdilution method; format: functional; method in brief: as §2
[21] = tested on: Burkholderia pseudomallei; test: Antimicrobial activity against Burkholderia pseudomallei DD503 by broth microdilution method; format: functional
[22] = tested on: Bacillus anthracis; test: Antibacterial activity against Bacillus anthracis Ames spores infected in C57BL/6 mouse assessed as mouse survival rate at 1 mg/kg, ip for 5 days every 6 hrs administered 6 hrs post bacterial challenge measured up to 20 days post infection; format: functional; details: route intraperitoneal
[23] = tested on: Bacillus pumilus; test: Antimicrobial activity against Bacillus pumilus clinical isolate by broth microdilution method; format: functional; method in brief: as §2
[24] = tested on: Priestia megaterium; test: Antimicrobial activity against Bacillus megaterium clinical isolate by broth microdilution method; format: functional
[25] = tested on: Bacillus subtilis; test: Effect on bacterial membrane permeability in Bacillus subtilis BD54 upto 10 times MIC using DiSC3 fluorescent dye staining based fluorimetric assay; format: functional, organism-based
Method in brief: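 B. subtilis BD54 grown in LB to OD600 0.4–0.5, washed, and resuspended to OD600 0.1 in 5 mM HEPES pH 7.4 with 20 mM glucose. Loaded with 1 µM DiSC3(5) for 10 min at room temperature, then 100 mM KCl added. […] Fluorescence read at 5 min (ex 622, em 670 nm). DNP 200 µg/ml positive control; mean ± SD of 8 wells.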

[26] = tested on: Mycolicibacterium smegmatis; test: Antimicrobial activity against Mycobacterium smegmatis 35798 by broth microdilution method; format: functional; method in brief: as §2
[27] = tested on: HeLa; test: Effect on cell membrane integrity in human HeLa cells assessed as lactate dehydrogenase release at 32 times MIC against Staphylococcus aureus by CytoTox ONE homogenous membrane integrity assay; format: cell-based
Method in brief: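 Confluent HeLa cells in DMEM treated for 1 h with a range of compound concentrations, 1% DMSO final. […] LDH activity in the supernatant measured by a membrane-integrity kit.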

[28] = tested on: Mycolicibacterium smegmatis; test: Antimicrobial activity against Mycobacterium smegmatis 700009 by broth microdilution method; format: functional; method in brief: as §2
[29] = tested on: Yersinia pestis; test: Antimicrobial activity against Yersinia pestis by broth microdilution method; format: functional
[30] = tested on: Bacillus anthracis; test: Antimicrobial activity against Bacillus anthracis Vollum clinical isolate by broth microdilution method; format: functional
[31] = tested on: Enterococcus faecalis; test: Antimicrobial activity against Enterococcus faecalis clinical isolate by broth microdilution method; format: functional; method in brief: as §2
[32] = tested on: Staphylococcus aureus; test: Antibacterial activity against Staphylococcus aureus Smith infected in Swiss Webster mouse assessed as assessed as protection against microbe-induced mortality at 10 mg/kg, iv administered as single dose 15 mins post bacterial challenge measured 48 hrs post infection; format: functional
Method in brief: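 Swiss Webster mice (n = 10/group) were challenged i.p. with 8.3 × 10^8 CFU. After 15 min they received a single i.v. dose in 10% dimethyl acetamide–5% dextrose in water (pH 4.0), alongside vehicle and daptomycin (10 mg/kg) controls. Survival was followed for 48 h.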

[33] = tested on: Bacillus licheniformis; test: Antimicrobial activity against Bacillus licheniformis clinical isolate by broth microdilution method; format: functional
[34] = tested on: Bacillus anthracis; test: Antimicrobial activity against Bacillus anthracis Ames by broth microdilution method in presence of 10% fetal calf serum; format: functional
[35] = tested on: Bacillus anthracis; test: Protection against Bacillus anthracis Sterne spores induced cell death in mouse J774A1 cells assessed as live viable cells at 10 uM by Sytox green dye staining assay relative to untreated control; format: functional, J774.A1
[36] = tested on: Pseudomonas aeruginosa; test: Antimicrobial activity against Pseudomonas aeruginosa PAO1 by broth microdilution method; format: functional; method in brief: as §2
[37] = tested on: Enterococcus faecalis; test: Antimicrobial activity against vancomycin-resistant Enterococcus faecalis ATCC 51575 by broth microdilution method; format: functional
[38] = tested on: Bacillus anthracis; test: microbe, parasite or virus in culture; details: Ames; remark: listed apart in the source
[39] = tested on: Klebsiella pneumoniae; test: Antimicrobial activity against Klebsiella pneumoniae 5657 by broth microdilution method; format: functional; method in brief: as §2
[40] = tested on: Enterococcus faecium; test: Antimicrobial activity against vancomycin-resistant Enterococcus faecium B42762 by broth microdilution method; format: functional
[41] = tested on: Bacillus anthracis; test: Protection against Bacillus anthracis Sterne spores induced cell death in mouse J774A1 cells assessed as dead cells at 10 uM by Sytox green dye staining assay relative to untreated control; format: functional, J774.A1
[42] = tested on: Bacillus subtilis; test: Inhibition of cell wall synthesis in Bacillus subtilis BD54 at 5 X MIC by N-acetyl-D-[1-3H] glucosamine incorporation assay; format: functional; method in brief: as §1
[43] = tested on: Bacillus subtilis; test: Inhibition of RNA synthesis in Bacillus subtilis BD54 at 5 X MIC by [5-3H]uridine incorporation assay; format: functional; method in brief: as §1

O=[N+]([O-])c1ccc(O)c([N+](=O)[O-])c1
Activity [1]: Active

C(=C\c1cc2ccc(C3=NCCN3)cc2[nH]1)/c1cc2ccc(C3=NCCN3)cc2[nH]1
MIC [2]: 0.3 µg/mL (≈ 0.76 µM)
inhibition [3]: Active
MIC [4]: 0.2 µg/mL (≈ 0.507 µM)
MIC [5]: 1.2 µg/mL (≈ 3.04 µM)
CC50 at 72 h [6]: 10 µg/mL
MIC [7]: 16 µg/mL (≈ 40.6 µM)
MIC [8]: 0.3 µg/mL (≈ 0.76 µM)
MIC [9]: 19 µg/mL (≈ 48.2 µM)
MIC [10]: 2.3 µg/mL (≈ 5.83 µM)
MIC [11]: 19 µg/mL (≈ 48.2 µM)
MIC [12]: 0.3 µg/mL (≈ 0.76 µM)
MIC [13]: 1.6 µg/mL (≈ 4.06 µM)
inhibition [14]: inactive
MIC [15]: 0.6 µg/mL (≈ 1.52 µM)
MIC [16]: 0.2 µg/mL (≈ 0.507 µM)
MIC [17]: 1.2 µg/mL (≈ 3.04 µM)
MIC [18]: 0.6 µg/mL (≈ 1.52 µM)
MIC [19]: 0.6 µg/mL (≈ 1.52 µM)
MIC [20]: 0.9 µg/mL (≈ 2.28 µM)
MIC [21]: 3.1 µg/mL (≈ 7.86 µM)
survival at 1 mg/kg [22]: 100%
MIC [23]: 0.2 µg/mL (≈ 0.507 µM)
MIC [24]: 0.6 µg/mL (≈ 1.52 µM)
Activity [25]: Active
MIC [26]: 0.1 µg/mL (≈ 0.253 µM)
Activity [27]: Non-toxic
MIC [28]: 0.2 µg/mL (≈ 0.507 µM)
MIC [29]: 13 µg/mL (≈ 33 µM)
MBC [30]: 1.2 µg/mL (≈ 3.04 µM)
MIC [30]: 0.6 µg/mL (≈ 1.52 µM)
MIC [31]: 0.6 µg/mL (≈ 1.52 µM)
survival at 10 mg/kg [32]: 80%
MIC [33]: 2.3 µg/mL (≈ 5.83 µM)
MIC [34]: 0.6 µg/mL
Activity [35]: 73%
MIC [36]: 25 µg/mL (≈ 63.4 µM)
MIC [37]: 0.6 µg/mL (≈ 1.52 µM)
MBC [38]: 2.3 µg/mL (≈ 5.83 µM)
MIC [38]: 0.6 µg/mL (≈ 1.52 µM)
MIC [39]: 1.3 µg/mL (≈ 3.3 µM)
MIC [40]: 0.3 µg/mL (≈ 0.76 µM)
Activity [41]: 27%

c1cc2cc(-c3ccc4cc(C5=NCCN5)[nH]c4c3)[nH]c2cc1C1=NCCN1
MIC [2]: 0.6 µg/mL (≈ 1.63 µM)
inhibition [3]: Active
MIC [4]: 0.2 µg/mL (≈ 0.543 µM)
MIC [5]: 1.1 µg/mL (≈ 2.99 µM)
CC50 at 72 h [6]: 33 µg/mL
MIC [8]: 0.6 µg/mL (≈ 1.63 µM)
MIC [9]: 4.4 µg/mL (≈ 11.9 µM)
MIC [10]: 2.2 µg/mL (≈ 5.97 µM)
MIC [11]: 18 µg/mL (≈ 48.9 µM)
MIC [12]: 0.3 µg/mL (≈ 0.814 µM)
MIC [13]: 1.8 µg/mL (≈ 4.89 µM)
inhibition [14]: inactive
MIC [15]: 0.3 µg/mL (≈ 0.814 µM)
MBC [16]: 0.5 µg/mL (≈ 1.36 µM)
MIC [16]: 0.3 µg/mL (≈ 0.814 µM)
MIC [17]: 1.1 µg/mL (≈ 2.99 µM)
MIC [18]: 1.1 µg/mL (≈ 2.99 µM)
MIC [19]: 0.3 µg/mL (≈ 0.814 µM)
MIC [20]: 0.3 µg/mL (≈ 0.814 µM)
MIC [21]: 1.8 µg/mL (≈ 4.89 µM)
MIC [23]: 0.1 µg/mL (≈ 0.271 µM)
MIC [24]: 0.6 µg/mL (≈ 1.63 µM)
MIC [26]: < 0.1 µg/mL
Activity [27]: Non-toxic
inhibition (INH) [42]: 40%
MIC [28]: 0.3 µg/mL (≈ 0.814 µM)
MIC [29]: 7.4 µg/mL (≈ 20.1 µM)
MBC [30]: 1.1 µg/mL (≈ 2.99 µM)
MIC [30]: 0.6 µg/mL (≈ 1.63 µM)
MIC [31]: 2.2 µg/mL (≈ 5.97 µM)
MIC [33]: 2.2 µg/mL (≈ 5.97 µM)
MIC [34]: 0.3 µg/mL
Activity [35]: 89%
MIC [36]: 25 µg/mL (≈ 67.9 µM)
MIC [37]: 0.5 µg/mL (≈ 1.36 µM)
MBC [38]: 2.2 µg/mL (≈ 5.97 µM)
MIC [38]: 1.1 µg/mL (≈ 2.99 µM)
inhibition (INH) [43]: 40%
MIC [39]: 0.4 µg/mL (≈ 1.09 µM)
MIC [40]: 0.2 µg/mL (≈ 0.543 µM)
Activity [41]: 11%
